ChEMBL document CHEMBL1121393, “Synthesis and biological activity of flavipucine analogues” (1980)
≈ marks a conversion by molar mass, not a printed value.

Key:
Format in all cases: functional
[1] = tested on: Staphylococcus aureus; assay: Tested in vitro for antibacterial activity against Staphylococcus aureus
Summary of the method: (§1)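 MICs determined by twofold agar dilution in nutrient agar with 0.2% yeast extract. Organisms were inoculated onto the plates with a Steers multiple inoculator.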

[2] = tested on: Escherichia coli; assay: Tested in vitro for antibacterial activity against Escherichia coli; summary of the method: as §1
[3] = tested on: Klebsiella pneumoniae; assay: Tested in vitro for antibacterial activity against Klebsiella pneumoniae; summary of the method: as §1
[4] = tested on: Klebsiella aerogenes; assay: Tested in vitro for antibacterial activity against Aerobacter aerogenes; summary of the method: as §1
[5] = tested on: Bordetella bronchiseptica; assay: Tested in vitro for antibacterial activity against Bordetella bronchiseptica; summary of the method: as §1
[6] = tested on: Proteus vulgaris; assay: Tested in vitro for antibacterial activity against Proteus volgaris; summary of the method: as §1
[7] = tested on: Aspergillus niger; assay: Tested for antifungal activity against Aspergillus niger
[8] = tested on: Alternaria solani; assay: Tested for antifungal activity against Alternaria solani
[9] = tested on: Pseudomonas aeruginosa; assay: Tested in vitro for antibacterial activity against Pseudomonas aeruginosa; summary of the method: as §1
[10] = tested on: Aureobasidium pullulans; assay: Tested for antifungal activity against Pullaria pullulans

| SMILES | MIC [1] | MIC [2] | MIC [3] | MIC [4] | MIC [5] | MIC [6] | MIC [7] | MIC [8] | MIC [9] | MIC [10] |
| --- | --- | --- | --- | --- | --- | --- | --- | --- | --- | --- |
| CC1=CC(=O)[C@@]2(O[C@@H]2C(=O)CC(C)C)C(=O)N1C | 12.5 µg/mL (≈ 49.7 µM) | 100 µg/mL (≈ 398 µM) | 50 µg/mL (≈ 199 µM) | > 100 µg/mL | 100 µg/mL (≈ 398 µM) | 6.3 µg/mL (≈ 25.1 µM) | 50 µg/mL (≈ 199 µM) | 6.3 µg/mL (≈ 25.1 µM) | > 100 µg/mL | – |
| CC(=O)[C@H]1O[C@@]12C(=O)C=C(C)NC2=O | 100 µg/mL (≈ 512 µM) | 50 µg/mL (≈ 256 µM) | > 100 µg/mL | > 100 µg/mL | > 100 µg/mL | > 100 µg/mL | > 100 µg/mL | > 100 µg/mL | 50 µg/mL (≈ 256 µM) | > 100 µg/mL |
| CC(C)CC(=O)C1OC12C(=O)CC(C)(C)CC2=O (stereo unspecified) | 25 µg/mL (≈ 99.1 µM) | > 100 µg/mL | 50 µg/mL (≈ 198 µM) | 25 µg/mL (≈ 99.1 µM) | 50 µg/mL (≈ 198 µM) | 50 µg/mL (≈ 198 µM) | 25 µg/mL (≈ 99.1 µM) | 3.1 µg/mL (≈ 12.3 µM) | 50 µg/mL (≈ 198 µM) | 6.3 µg/mL (≈ 25 µM) |
| CC1=CC(=O)[C@@]2(O[C@H]2C(=O)CC(C)C)C(=O)N1C | 25 µg/mL (≈ 99.5 µM) | > 100 µg/mL | 100 µg/mL (≈ 398 µM) | > 100 µg/mL | 100 µg/mL (≈ 398 µM) | 12.5 µg/mL (≈ 49.7 µM) | > 100 µg/mL | 12.5 µg/mL (≈ 49.7 µM) | > 100 µg/mL | – |
| CC(=O)[C@@H]1O[C@@]12C(=O)C=C(C)NC2=O | > 100 µg/mL | > 100 µg/mL | > 100 µg/mL | > 100 µg/mL | > 100 µg/mL | > 100 µg/mL | > 100 µg/mL | > 100 µg/mL | > 100 µg/mL | > 100 µg/mL |

These reach a lower MIC [1]. Values come first.

| MIC [1] | MIC [2] | MIC [3] | MIC [4] | MIC [5] | MIC [6] | MIC [7] | MIC [8] | MIC [9] | MIC [10] | SMILES |
| --- | --- | --- | --- | --- | --- | --- | --- | --- | --- | --- |
| 6.3 µg/mL (≈ 26.6 µM) | 50 µg/mL (≈ 211 µM) | 6.3 µg/mL (≈ 26.6 µM) | 100 µg/mL (≈ 421 µM) | 50 µg/mL (≈ 211 µM) | 6.3 µg/mL (≈ 26.6 µM) | > 100 µg/mL | 50 µg/mL (≈ 211 µM) | > 100 µg/mL | – | CC1=CC(=O)[C@@]2(O[C@H]2C(=O)CC(C)C)C(=O)N1 |
| 6.3 µg/mL (≈ 26.6 µM) | 50 µg/mL (≈ 211 µM) | 6.3 µg/mL (≈ 26.6 µM) | > 100 µg/mL | 50 µg/mL (≈ 211 µM) | 3.1 µg/mL (≈ 13.1 µM) | > 100 µg/mL | 25 µg/mL (≈ 105 µM) | > 100 µg/mL | – | CC1=CC(=O)[C@@]2(O[C@@H]2C(=O)CC(C)C)C(=O)N1 |
| 4.7 µg/mL (≈ 19.8 µM) | 50 µg/mL (≈ 211 µM) | 4.7 µg/mL (≈ 19.8 µM) | 100 µg/mL (≈ 421 µM) | 33.9 µg/mL (≈ 143 µM) | 4.7 µg/mL (≈ 19.8 µM) | > 100 µg/mL | 100 µg/mL (≈ 421 µM) | > 100 µg/mL | > 100 µg/mL | CC1=CC(=O)C2(OC2C(=O)CC(C)C)C(=O)N1 (stereo unspecified) |
| 0.8 µg/mL (≈ 2.6 µM) | > 100 µg/mL | > 100 µg/mL | – | 0.8 µg/mL (≈ 2.6 µM) | – | 1.6 µg/mL (≈ 5.21 µM) | 0.2 µg/mL (≈ 0.651 µM) | – | 0.2 µg/mL (≈ 0.651 µM) | CCCCCCCCCC(=O)[C@@H]1O[C@@]12C(=O)C=C(C)NC2=O |
| 0.4 µg/mL (≈ 1.3 µM) | > 100 µg/mL | > 100 µg/mL | – | 3.1 µg/mL (≈ 10.1 µM) | 12.5 µg/mL (≈ 40.7 µM) | 0.2 µg/mL (≈ 0.651 µM) | 0.2 µg/mL (≈ 0.651 µM) | – | 0.2 µg/mL (≈ 0.651 µM) | CCCCCCCCCC(=O)[C@H]1O[C@@]12C(=O)C=C(C)NC2=O |
